Experimental data taken from ChEMBL document CHEMBL1141651, “Discovery of a potent, selective, and orally active proteasome inhibitor for the treatment of cancer” (J Med Chem, 2008).
pEC50, pIC50: −log10 of the molar value.

Tests used:
[1] = Protein binding in mouse plasma; format: ADME, cell-free; details: read-out: PPB (converted)
[2] = molecular target: Tissue-type plasminogen activator (Homo sapiens) (UniProt P00750); experiment: Inhibition of human TPA at 10 uM
Caspase-9 (Homo sapiens) = Caspase-9 (Homo sapiens) (UniProt P55211); experiment: Inhibition of human caspase 9 at 10 uM
Sus scrofa = species on record: Sus scrofa; experiment: Inhibition of pig pepsin at 10 uM
[3] = molecular target: Protease (Human immunodeficiency virus 1) (UniProt Q9YQ12); experiment: Inhibition of HIV1 protease at 10 uM
[4] = Half life in CD1 mouse at 4 mg/kg, iv; format: ADME, organism-based; parameters: dose 4 mg/kg, route intravenous; details: in vivo
In short: (§1)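 Female Sprague–Dawley rats and CD-1 mice each received a single iv or oral (po) dose. Terminal half-life and systemic clearance were estimated from plasma exposure over time, alongside AUC0→∞, Vss and absolute oral bioavailability.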

[5] = Protein binding in dog plasma; format: ADME, cell-free, Canis lupus familiaris; details: read-out: PPB (converted)
Cytochrome P450 2D6 = Cytochrome P450 2D6 (Homo sapiens, UniProt P10635); experiment: Inhibition of human recombinant CYP2D6 upto 30 uM; format: ADME; details: recombinant enzyme
In short: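 Recombinant human P-450 isoforms (1A2, 2C9, 2C19, 2D6) with fluorescent P-450 substrates; tested at concentrations up to 30 µM to gauge inhibition.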

[6] = Metabolic stability in rat liver microsomes; format: ADME, Microsome
[7] = molecular target: Calpain-1 catalytic subunit (Homo sapiens) (UniProt P07384); experiment: Inhibition of human calpain 1 at 10 uM
Homo sapiens [8] = species on record: Homo sapiens; experiment: Inhibition of human chymotrypsin at 10 uM
Renin (Homo sapiens) = Renin (Homo sapiens) (UniProt P00797); experiment: Inhibition of human renin at 10 uM
[9] = molecular target: Dipeptidyl peptidase 1 (Bos taurus) (UniProt Q3ZCJ8); experiment: Inhibition of bovine cathepsin C at 10 uM
[10] = molecular target: Neutrophil elastase (Homo sapiens) (UniProt P08246); experiment: Inhibition of human neutrophil elastase 2 at 10 uM
[11] = Inhibition of chymotrypsin-like activity of human 20S proteasome in Molt4 cells; format: cell-based; details: molt-4
In short: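 Intact human leukemia Molt-4 cells were given the cell-permeable fluorogenic chymotrypsin-like substrate MeOSuc-FLF-AFC, so the read-out also reflects inhibitor cell permeability. Potency is reported as EC50.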

[12] = AUC (0 to infinity) in Sprague-Dawley rat at 0.2 mg/kg, iv; format: ADME, organism-based; parameters: dose 0.2 mg/kg, route intravenous, time infinity; details: plasma
In short: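 Female Sprague–Dawley rats received a single dose by the iv or oral route. AUC from 0 to infinity was reported alongside terminal half-life, Vss, clearance and absolute oral bioavailability.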

[13] = molecular target: Prothrombin (Homo sapiens) (UniProt P00734); experiment: Inhibition of human thrombin at 10 uM
[14] = molecular target: Matrilysin (Homo sapiens) (UniProt P09237); experiment: Inhibition of human MMP7 at 10 uM
Caspase-3 (Homo sapiens) = Caspase-3 (Homo sapiens) (UniProt P42574); experiment: Inhibition of human caspase 3 at 10 uM
[15] = Inhibition of bacterial prolyl oligopeptidase at 10 uM
[16] = AUC (0 to infinity) in CD1 mouse at 4 mg/kg, iv; format: ADME, organism-based; parameters: time infinity, dose 4 mg/kg, route intravenous; details: plasma
In short: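 CD-1 mice received a single dose by the iv or oral route. AUC from 0 to infinity was reported with terminal half-life, Vss, clearance and absolute oral bioavailability.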

[17] = molecular target: Coagulation factor VII (Homo sapiens) (UniProt P08709); experiment: Inhibition of human factor 7a at 10 uM
[18] = molecular target: Pro-cathepsin H (Homo sapiens) (UniProt P09668); experiment: Inhibition of human cathepsin H at 10 uM
Cathepsin G = Cathepsin G (Homo sapiens, UniProt P08311); experiment: Inhibition of human cathepsin G
[19] = Inhibition of chymotrypsin-like activity of human erythrocyte 20S proteasome
In short: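 Isolated 20S proteasome purified from human erythrocytes was tested in a fluorimetric kinetic assay of chymotrypsin-like activity. Potency is reported as IC50.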

[20] = Clearance in CD1 mouse at 4 mg/kg, iv; format: ADME, organism-based; parameters: dose 4 mg/kg, route intravenous; details: in vivo; in short: as §1
Trypsin (Homo sapiens) = Trypsin (Homo sapiens) (UniProt P07477+P07478+P35030); experiment: Inhibition of human trypsin at 10 uM; format: protein assay
Caspase-7 (Homo sapiens) = Caspase-7 (Homo sapiens) (UniProt P55210); experiment: Inhibition of human caspase 7 at 10 uM
[21] = molecular target: Stromelysin-1 (Homo sapiens) (UniProt P08254); experiment: Inhibition of human MMP3 at 10 uM
[22] = Half life in Sprague-Dawley rat at 0.2 mg/kg, iv; format: ADME, organism-based; parameters: dose 0.2 mg/kg, route intravenous; details: in vivo; in short: as §1
[23] = Clearance in Sprague-Dawley rat at 0.2 mg/kg, iv; format: ADME, organism-based; parameters: dose 0.2 mg/kg, route intravenous; details: in vivo; in short: as §1
Caspase-2 (Homo sapiens) = Caspase-2 (Homo sapiens) (UniProt P42575); experiment: Inhibition of human caspase 2 at 10 uM
[24] = Half life in CD1 mouse at 10 mg/kg, po; format: ADME, organism-based; parameters: dose 10 mg/kg, route oral; details: in vivo; in short: as §1
[25] = molecular target: Coagulation factor X (Homo sapiens) (UniProt P00742); experiment: Inhibition of human factor 10a at 10 uM
[26] = Metabolic stability in mouse liver microsomes; format: ADME, Microsome
[27] = molecular target: Cathepsin B (Homo sapiens) (UniProt P07858); experiment: Inhibition of human cathepsin B at 10 uM
Neutrophil elastase = Neutrophil elastase (Homo sapiens, UniProt P08246); experiment: Inhibition of human neutrophil elastase 2
[28] = Inhibition of bovine alpha chymotrypsin; parameters: species or system Bos taurus
Caspase-1 (Homo sapiens) = Caspase-1 (Homo sapiens) (UniProt P29466); experiment: Inhibition of human caspase 1 at 10 uM
[29] = molecular target: Interstitial collagenase (Homo sapiens) (UniProt P03956); experiment: Inhibition of human MMP1 at 10 uM
[30] = Protein binding in rat plasma; format: ADME, cell-free; details: read-out: PPB (converted)
[31] = Half life in Sprague-Dawley rat at 0.8 mg/kg, po; format: ADME, organism-based; parameters: dose 0.8 mg/kg, route oral; details: in vivo; in short: as §1
Homo sapiens [32] = species on record: Homo sapiens; experiment: Inhibition of human tryptase at 10 uM
[33] = Volume of distribution at steady state in CD1 mouse at 4 mg/kg, iv; format: ADME, organism-based; parameters: dose 4 mg/kg, route intravenous; details: in vivo, read-out: Vdss
In short: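 Single-dose pharmacokinetics after iv or oral administration in female Sprague–Dawley rats and in CD-1 mice; plasma exposure (AUC0–∞) used to derive steady-state volume of distribution, clearance, terminal half-life and absolute oral bioavailability.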

Cytochrome P450 3A4 = Cytochrome P450 3A4 (Homo sapiens, UniProt P08684); experiment: Inhibition of human recombinant CYP3A4; format: ADME
[34] = Oral bioavailability in Sprague-Dawley rat at 0.8 mg/kg; format: ADME, organism-based; details: in vivo
In short: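 Female Sprague-Dawley rats given a single iv dose (0.2 mg/kg) and a single oral dose (0.8 mg/kg). Plasma AUC0-∞ was determined, and absolute oral bioavailability F (%) was derived by comparing oral with iv exposure.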

Caspase-8 (Homo sapiens) = Caspase-8 (Homo sapiens) (UniProt Q14790); experiment: Inhibition of human caspase 8 at 10 uM
[35] = molecular target: Macrophage metalloelastase (Homo sapiens) (UniProt P39900); experiment: Inhibition of human MMP12 at 10 uM
Chymase (Homo sapiens) = Chymase (Homo sapiens) (UniProt P23946); experiment: Inhibition of human chymase at 10 uM
[36] = molecular target: Plasma kallikrein (Homo sapiens) (UniProt P03952); experiment: Inhibition of human plasma kallikrein at 10 uM

Chain of Cytochrome P450 2D6 (P10635 whole entry, canonical isoform): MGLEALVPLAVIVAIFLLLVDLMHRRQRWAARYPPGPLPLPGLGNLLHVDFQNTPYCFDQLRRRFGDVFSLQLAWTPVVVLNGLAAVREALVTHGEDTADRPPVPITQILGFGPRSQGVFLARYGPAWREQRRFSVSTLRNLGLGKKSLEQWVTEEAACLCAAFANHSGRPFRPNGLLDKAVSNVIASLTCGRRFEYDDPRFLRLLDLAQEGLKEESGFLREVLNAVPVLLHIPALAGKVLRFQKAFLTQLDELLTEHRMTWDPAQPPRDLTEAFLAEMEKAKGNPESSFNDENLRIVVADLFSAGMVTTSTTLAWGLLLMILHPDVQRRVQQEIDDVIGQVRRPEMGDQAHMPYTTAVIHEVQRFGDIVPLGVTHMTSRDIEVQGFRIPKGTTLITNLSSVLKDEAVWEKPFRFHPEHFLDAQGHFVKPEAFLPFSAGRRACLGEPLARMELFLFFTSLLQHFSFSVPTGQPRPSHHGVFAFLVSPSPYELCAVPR
Chain of Interstitial collagenase (Homo sapiens) (P03956 whole entry): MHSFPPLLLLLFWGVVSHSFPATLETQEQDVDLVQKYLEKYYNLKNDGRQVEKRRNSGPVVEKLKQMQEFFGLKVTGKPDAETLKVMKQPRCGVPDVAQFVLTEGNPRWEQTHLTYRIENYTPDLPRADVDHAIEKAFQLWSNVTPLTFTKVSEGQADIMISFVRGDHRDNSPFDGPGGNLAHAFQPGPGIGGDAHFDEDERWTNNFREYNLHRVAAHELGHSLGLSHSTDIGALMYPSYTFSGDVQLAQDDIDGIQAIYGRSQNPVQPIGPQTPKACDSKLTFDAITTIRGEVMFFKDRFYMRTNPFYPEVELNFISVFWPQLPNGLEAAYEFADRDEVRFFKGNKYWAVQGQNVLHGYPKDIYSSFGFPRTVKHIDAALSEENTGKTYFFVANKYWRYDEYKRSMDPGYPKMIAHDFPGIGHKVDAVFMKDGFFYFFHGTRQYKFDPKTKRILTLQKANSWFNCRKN
Chain of Caspase-2 (Homo sapiens) (P42575 170-325 limits assumed): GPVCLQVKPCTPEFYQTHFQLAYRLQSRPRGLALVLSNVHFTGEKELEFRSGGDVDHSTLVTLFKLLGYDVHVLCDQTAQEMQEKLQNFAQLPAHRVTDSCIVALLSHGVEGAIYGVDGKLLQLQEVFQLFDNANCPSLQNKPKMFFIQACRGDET
Chain of Caspase-2 (Homo sapiens) (P42575 334-452 limits assumed): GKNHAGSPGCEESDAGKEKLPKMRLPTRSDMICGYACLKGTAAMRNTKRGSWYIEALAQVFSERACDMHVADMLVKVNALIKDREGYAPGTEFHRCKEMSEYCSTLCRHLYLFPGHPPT
Chain of Matrilysin (Homo sapiens) (P09237 whole entry): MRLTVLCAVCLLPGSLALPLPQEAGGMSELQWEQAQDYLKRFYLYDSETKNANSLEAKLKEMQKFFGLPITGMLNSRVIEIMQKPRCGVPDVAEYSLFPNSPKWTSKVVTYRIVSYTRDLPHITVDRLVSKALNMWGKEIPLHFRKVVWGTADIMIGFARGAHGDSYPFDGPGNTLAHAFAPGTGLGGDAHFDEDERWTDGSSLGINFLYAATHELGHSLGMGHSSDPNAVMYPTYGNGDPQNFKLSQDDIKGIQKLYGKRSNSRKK
Chain of Pro-cathepsin H (Homo sapiens) (P09668 116-335 limits assumed, other chains not shown): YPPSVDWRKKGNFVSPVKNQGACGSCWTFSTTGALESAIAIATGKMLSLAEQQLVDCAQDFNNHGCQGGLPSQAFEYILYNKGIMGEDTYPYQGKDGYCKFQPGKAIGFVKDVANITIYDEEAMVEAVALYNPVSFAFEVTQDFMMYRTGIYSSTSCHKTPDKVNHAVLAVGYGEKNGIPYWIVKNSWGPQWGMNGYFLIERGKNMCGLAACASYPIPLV
Chain of Coagulation factor VII (Homo sapiens) (P08709 61-212 limits assumed): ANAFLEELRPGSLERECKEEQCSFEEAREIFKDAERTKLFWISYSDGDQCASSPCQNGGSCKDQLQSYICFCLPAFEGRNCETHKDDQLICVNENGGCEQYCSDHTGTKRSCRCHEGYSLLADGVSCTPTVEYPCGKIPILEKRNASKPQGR
Chain of Coagulation factor VII (Homo sapiens) (P08709 213-466 limits assumed): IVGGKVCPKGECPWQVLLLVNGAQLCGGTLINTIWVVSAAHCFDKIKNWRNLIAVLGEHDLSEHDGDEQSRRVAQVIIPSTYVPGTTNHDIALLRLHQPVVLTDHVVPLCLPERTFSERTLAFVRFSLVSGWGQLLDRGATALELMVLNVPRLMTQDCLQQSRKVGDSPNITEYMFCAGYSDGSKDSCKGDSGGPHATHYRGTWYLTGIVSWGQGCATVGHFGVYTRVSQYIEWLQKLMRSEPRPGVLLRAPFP
Chain of Coagulation factor X (Homo sapiens) (P00742 41-179 limits assumed): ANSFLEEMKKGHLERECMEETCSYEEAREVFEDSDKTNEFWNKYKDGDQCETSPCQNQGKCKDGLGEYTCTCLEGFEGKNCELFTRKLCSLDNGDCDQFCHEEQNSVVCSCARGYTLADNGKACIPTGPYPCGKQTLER
Chain of Coagulation factor X (Homo sapiens) (P00742 235-488 limits assumed): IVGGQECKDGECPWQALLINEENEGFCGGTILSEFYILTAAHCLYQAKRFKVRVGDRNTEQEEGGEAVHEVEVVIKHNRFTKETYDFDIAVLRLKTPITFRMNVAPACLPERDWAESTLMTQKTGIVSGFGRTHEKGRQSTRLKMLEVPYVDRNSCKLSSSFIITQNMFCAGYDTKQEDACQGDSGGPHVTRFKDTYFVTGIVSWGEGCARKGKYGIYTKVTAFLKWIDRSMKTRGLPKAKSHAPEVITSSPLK
Chain of Chymase (Homo sapiens) (P23946 whole entry): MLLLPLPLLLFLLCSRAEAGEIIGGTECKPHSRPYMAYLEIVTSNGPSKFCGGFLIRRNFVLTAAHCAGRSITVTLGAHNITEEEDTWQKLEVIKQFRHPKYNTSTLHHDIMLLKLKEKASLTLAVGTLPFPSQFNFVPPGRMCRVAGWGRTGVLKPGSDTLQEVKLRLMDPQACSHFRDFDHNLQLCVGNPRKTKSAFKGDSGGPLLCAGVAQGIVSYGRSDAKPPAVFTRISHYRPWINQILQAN
Chain of Caspase-7 (Homo sapiens) (P55210 24-198 limits assumed): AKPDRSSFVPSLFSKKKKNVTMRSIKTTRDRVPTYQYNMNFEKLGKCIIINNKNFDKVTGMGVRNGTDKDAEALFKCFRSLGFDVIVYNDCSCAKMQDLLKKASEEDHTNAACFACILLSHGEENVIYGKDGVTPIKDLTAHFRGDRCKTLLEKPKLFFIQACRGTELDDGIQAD
Chain of Caspase-7 (Homo sapiens) (P55210 207-303 limits assumed): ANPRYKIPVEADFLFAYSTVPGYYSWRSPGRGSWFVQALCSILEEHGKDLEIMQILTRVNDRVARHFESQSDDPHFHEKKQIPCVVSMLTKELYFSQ
Chain of Cathepsin G (P08311 whole entry): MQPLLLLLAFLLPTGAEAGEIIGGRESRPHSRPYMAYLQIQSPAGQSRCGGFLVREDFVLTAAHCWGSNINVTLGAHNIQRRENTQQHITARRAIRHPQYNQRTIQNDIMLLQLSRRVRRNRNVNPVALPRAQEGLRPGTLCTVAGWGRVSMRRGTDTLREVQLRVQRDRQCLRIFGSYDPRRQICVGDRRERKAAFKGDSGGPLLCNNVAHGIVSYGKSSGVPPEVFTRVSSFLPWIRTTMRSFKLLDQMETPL
Chain of Caspase-8 (Homo sapiens) (Q14790 217-374 limits assumed): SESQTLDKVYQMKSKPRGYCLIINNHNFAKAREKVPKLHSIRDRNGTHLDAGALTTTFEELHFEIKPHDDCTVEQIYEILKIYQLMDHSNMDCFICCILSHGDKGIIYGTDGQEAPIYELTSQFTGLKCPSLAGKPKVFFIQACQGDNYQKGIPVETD
Chain of Caspase-8 (Homo sapiens) (Q14790 385-479 limits assumed): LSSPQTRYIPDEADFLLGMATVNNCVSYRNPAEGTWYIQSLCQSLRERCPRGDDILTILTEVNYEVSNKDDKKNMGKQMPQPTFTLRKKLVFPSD
Chain of Protease (Human immunodeficiency virus 1) (Q9YQ12 as listed by the source): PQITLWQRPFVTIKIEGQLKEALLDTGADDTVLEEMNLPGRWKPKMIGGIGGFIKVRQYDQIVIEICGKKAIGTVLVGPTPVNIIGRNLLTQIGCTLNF
Chain of Calpain-1 catalytic subunit (Homo sapiens) (P07384 whole entry): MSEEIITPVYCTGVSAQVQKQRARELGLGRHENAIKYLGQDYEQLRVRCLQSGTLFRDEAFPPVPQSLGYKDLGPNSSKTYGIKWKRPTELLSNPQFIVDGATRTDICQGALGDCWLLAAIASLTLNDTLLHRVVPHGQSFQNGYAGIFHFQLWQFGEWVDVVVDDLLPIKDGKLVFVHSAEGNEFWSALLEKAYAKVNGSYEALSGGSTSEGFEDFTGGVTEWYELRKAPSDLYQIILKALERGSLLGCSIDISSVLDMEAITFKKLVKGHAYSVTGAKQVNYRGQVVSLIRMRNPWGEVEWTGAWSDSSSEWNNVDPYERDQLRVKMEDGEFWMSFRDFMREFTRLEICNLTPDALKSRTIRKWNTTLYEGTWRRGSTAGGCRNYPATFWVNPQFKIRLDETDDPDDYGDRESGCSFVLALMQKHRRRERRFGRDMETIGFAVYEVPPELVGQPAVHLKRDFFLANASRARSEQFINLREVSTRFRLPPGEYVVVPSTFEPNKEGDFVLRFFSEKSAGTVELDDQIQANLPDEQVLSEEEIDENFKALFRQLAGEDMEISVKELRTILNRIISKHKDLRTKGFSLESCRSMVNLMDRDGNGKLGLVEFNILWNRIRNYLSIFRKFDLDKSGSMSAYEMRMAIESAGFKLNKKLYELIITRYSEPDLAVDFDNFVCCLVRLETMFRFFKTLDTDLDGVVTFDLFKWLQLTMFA
Chain of Caspase-1 (Homo sapiens) (P29466 120-297 limits assumed): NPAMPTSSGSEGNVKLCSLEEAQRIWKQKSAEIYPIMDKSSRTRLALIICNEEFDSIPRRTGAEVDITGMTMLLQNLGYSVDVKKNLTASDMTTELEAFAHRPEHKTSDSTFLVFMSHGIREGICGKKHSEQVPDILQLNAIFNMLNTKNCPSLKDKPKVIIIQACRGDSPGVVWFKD
Chain of Caspase-1 (Homo sapiens) (P29466 317-404 limits assumed): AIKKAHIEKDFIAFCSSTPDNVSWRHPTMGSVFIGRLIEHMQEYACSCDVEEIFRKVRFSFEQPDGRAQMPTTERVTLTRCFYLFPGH

fraction unbound [1]: 0.001
inhibition [2]: 0%
inhibition (Caspase-9 (Homo sapiens)): -1%
inhibition (Sus scrofa): -5%
inhibition [3]: 1%
half-life [4]: 15 h
fraction unbound [5]: 0.001
Activity (Cytochrome P450 2D6): Not Active
half-life [6]: 0.25 h
inhibition [7]: 0%
inhibition (Homo sapiens [8]): 59%
inhibition (Renin (Homo sapiens)): -3%
inhibition [9]: -8%
inhibition [10]: 72%
pEC50 [11]: 7.87
AUC(0-inf) [12]: 1030 ng·h/mL
inhibition [13]: 12%
inhibition [14]: -3%
inhibition (Caspase-3 (Homo sapiens)): 2%
inhibition [15]: 13%
AUC(0-inf) [16]: 2910 ng·h/mL
inhibition [17]: 2%
inhibition [18]: 6%
pIC50 (Cathepsin G): 5.68
pIC50 [19]: 8.42
clearance [20]: 23.3 mL/min/kg
inhibition (Trypsin (Homo sapiens)): 0%
inhibition (Caspase-7 (Homo sapiens)): 0%
inhibition [21]: -3%
half-life [22]: 71 h
clearance [23]: 3.17 mL/min/kg
inhibition (Caspase-2 (Homo sapiens)): 1%
half-life [24]: 53 h
inhibition [25]: -2%
half-life [26]: > 0.667 h
inhibition [27]: 7%
pIC50 (Neutrophil elastase): 5.45
pIC50 [28]: 5.82
inhibition (Caspase-1 (Homo sapiens)): 1%
inhibition [29]: 1%
fraction unbound [30]: 0.001
half-life [31]: 86 h
inhibition (Homo sapiens [32]): -3%
Vd [33]: 10.3 L/kg
pIC50 (Cytochrome P450 3A4): 5.46
bioavailability [34]: 54%
inhibition (Caspase-8 (Homo sapiens)): -2%
inhibition [35]: 4%
inhibition (Chymase (Homo sapiens)): 80%
inhibition [36]: 0%
Structure (SMILES): CC(C)C[C@H](NC(=O)[C@@H](NC(=O)c1cccc(-c2ccccc2)n1)[C@@H](C)O)B(O)O [DELANZOMIB]
